ChEMBL document CHEMBL2385057 (Bioorg Med Chem Lett, 2013)

Test system: not listed separately
Assay: Fraction unbound in brain of medial meniscal transection rat osteoarthritis pain model at 10 mg/kg, sc administered on day 28 post medial meniscal transection surgery measured at 1 hr to 3 hrs
Assay type: ADME, organism-based
Set-up: dose 10 mg/kg, route subcutaneous
Details: not given

fraction unbound | SMILES
0.009 | COc1ncc(-c2cc(C3=Nc4c(C(C)(C)C)nn(CCO)c4C(=O)NC3)ccc2OC)cn1

Test system: Brain
Assay: Total drug level in brain of medial meniscal transection rat osteoarthritis pain model at 10 mg/kg, sc administered on day 28 post medial meniscal transection surgery measured at 1 hr to 3 hrs
Assay type: ADME, organism-based
Set-up: dose 10 mg/kg, route subcutaneous
Details: read-out: Drug uptake, in vivo

concentration | SMILES
475 nM | COc1ncc(-c2cc(C3=Nc4c(C(C)(C)C)nn(CCO)c4C(=O)NC3)ccc2OC)cn1

Test system: not listed separately
Assay: Fraction unbound in plasma of medial meniscal transection rat osteoarthritis pain model at 10 mg/kg, sc administered on day 28 post medial meniscal transection surgery measured at 1 hr to 3 hrs
Assay type: ADME, organism-based
Set-up: dose 10 mg/kg, route subcutaneous
Details: not given

fraction unbound | SMILES
0.032 | COc1ncc(-c2cc(C3=Nc4c(C(C)(C)C)nn(CCO)c4C(=O)NC3)ccc2OC)cn1

Test system: not listed separately
Assay: Plasma concentration in medial meniscal transection rat osteoarthritis pain model at 10 mg/kg, sc administered on day 28 post medial meniscal transection surgery measured at 1 hr
Assay type: ADME, organism-based
Set-up: dose 10 mg/kg, route subcutaneous
Details: not given
Procedure, shortened: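 Plasma was sampled 1 h after a single subcutaneous 10 mg/kg dose in the rat osteoarthritis pain model. Free concentration was derived using the rat plasma free fraction.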

concentration at 1 h | SMILES
2500 nM | COc1ncc(-c2cc(C3=Nc4c(C(C)(C)C)nn(CCO)c4C(=O)NC3)ccc2OC)cn1

Test system: Rattus norvegicus
Assay: Analgesic activity in medial meniscal transection rat osteoarthritis pain model assessed as inhibition of change in hind paw weight distribution at 10 mg/kg, po administered on day 28 post medial meniscal transection surgery measured after 3 hrs relative to vehicle-treated control
Assay type: functional
Details: not given

SMILES | inhibition in vivo at 10 mg/kg
CS(=O)(=O)c1ccc(C2=C(c3ccccc3)C(=O)OC2)cc1 [ROFECOXIB] | 79%

Test system: Rattus norvegicus
Assay: Analgesic activity in medial meniscal transection rat osteoarthritis pain model assessed as inhibition of change in hind paw weight distribution at 10 mg/kg, sc administered on day 28 post medial meniscal transection surgery measured after 3 hrs relative to vehicle-treated control
Assay type: functional
Details: route subcutaneous
Procedure, shortened: (§1)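 The rats were assessed for hind paw weight distribution. On day 28 after surgery they received a single subcutaneous dose of compound or vehicle and were reassessed 1 and 3 h post dose. N = 6 rats per group, data as mean ± SEM. Significance was tested by one-way ANOVA with Dunnett's test against vehicle at the same time point, P < 0.05.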

SMILES | inhibition in vivo at 10 mg/kg
CS(=O)(=O)c1ccc(C2=C(c3ccccc3)C(=O)OC2)cc1 [ROFECOXIB] | 100%

Test system: not listed separately
Assay: Oral bioavailability in Sprague-Dawley rat at 10 mg/kg
Assay type: ADME, organism-based
Details: in vivo
Procedure, shortened: (§2)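 Male Sprague–Dawley rats, two animals per route. Dosing was either intravenous at 1 mg/kg or oral at 10 mg/kg. Pharmacokinetic parameters were derived from these dosings.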

bioavailability | SMILES
31% | COc1ccc(C2=Nc3c(C(C)(C)C)nn(CCCO)c3C(=O)NC2)cc1-c1cnn(C)c1
75% | CCC(CC)c1nn(CCO)c2c1N=C(c1ccc(-n3ccnc3C)cc1)CNC2=O
78% | COc1ncc(-c2cc(C3=Nc4c(C(C)(C)C)nn(CCO)c4C(=O)NC3)ccc2OC)cn1

Test system: not listed separately
Assay: Tmax in Sprague-Dawley rat at 10 mg/kg, po
Assay type: ADME, organism-based
Set-up: dose 10 mg/kg, route oral
Details: in vivo
Procedure, shortened: as §2

Tmax | SMILES
0.5 h | COc1ccc(C2=Nc3c(C(C)(C)C)nn(CCCO)c3C(=O)NC2)cc1-c1cnn(C)c1
2.25 h | CCC(CC)c1nn(CCO)c2c1N=C(c1ccc(-n3ccnc3C)cc1)CNC2=O
3 h | COc1ncc(-c2cc(C3=Nc4c(C(C)(C)C)nn(CCO)c4C(=O)NC3)ccc2OC)cn1

Test system: not listed separately
Assay: AUC in Sprague-Dawley rat at 10 mg/kg, po
Assay type: ADME, organism-based
Set-up: dose 10 mg/kg, route oral
Details: plasma
Procedure, shortened: as §2

AUC | SMILES
1160 ng·h/mL | COc1ccc(C2=Nc3c(C(C)(C)C)nn(CCCO)c3C(=O)NC2)cc1-c1cnn(C)c1
1660 ng·h/mL | CCC(CC)c1nn(CCO)c2c1N=C(c1ccc(-n3ccnc3C)cc1)CNC2=O
4530 ng·h/mL | COc1ncc(-c2cc(C3=Nc4c(C(C)(C)C)nn(CCO)c4C(=O)NC3)ccc2OC)cn1

Test system: not listed separately
Assay: Volume of distribution at steady state in Sprague-Dawley rat at 1 mg/kg, iv and 10 mg/kg, po
Assay type: ADME, organism-based
Details: in vivo, read-out: Vdss
Procedure, shortened: as §2

Vd | SMILES
2 L/kg | COc1ccc(C2=Nc3c(C(C)(C)C)nn(CCCO)c3C(=O)NC2)cc1-c1cnn(C)c1
1.1 L/kg | CCC(CC)c1nn(CCO)c2c1N=C(c1ccc(-n3ccnc3C)cc1)CNC2=O
3.02 L/kg | COc1ncc(-c2cc(C3=Nc4c(C(C)(C)C)nn(CCO)c4C(=O)NC3)ccc2OC)cn1

Test system: not listed separately
Assay: Clearance in Sprague-Dawley rat at 1 mg/kg, iv and 10 mg/kg, po
Assay type: ADME, organism-based
Details: in vivo
Procedure, shortened: as §2

clearance | SMILES
43 mL/min/kg | COc1ccc(C2=Nc3c(C(C)(C)C)nn(CCCO)c3C(=O)NC2)cc1-c1cnn(C)c1
70 mL/min/kg | CCC(CC)c1nn(CCO)c2c1N=C(c1ccc(-n3ccnc3C)cc1)CNC2=O
27 mL/min/kg | COc1ncc(-c2cc(C3=Nc4c(C(C)(C)C)nn(CCO)c4C(=O)NC3)ccc2OC)cn1

Test system: not listed separately
Assay: Half life in Sprague-Dawley rat at 1 mg/kg, iv
Assay type: ADME, organism-based
Set-up: dose 1 mg/kg, route intravenous
Details: in vivo
Procedure, shortened: as §2

half-life | SMILES
0.73 h | COc1ccc(C2=Nc3c(C(C)(C)C)nn(CCCO)c3C(=O)NC2)cc1-c1cnn(C)c1
0.53 h | CCC(CC)c1nn(CCO)c2c1N=C(c1ccc(-n3ccnc3C)cc1)CNC2=O
1.5 h | COc1ncc(-c2cc(C3=Nc4c(C(C)(C)C)nn(CCO)c4C(=O)NC3)ccc2OC)cn1

Test system: not listed separately
Assay: Half life in human liver microsomes
Assay type: ADME, Microsome
Details: not given

half-life | SMILES
0.55 h | COc1ccc(C2=Nc3c(C(C)(C)C)nn(CCO)c3C(=O)NC2)cc1-c1cnc(N2CCCC2)nc1
2 h | COc1ccc(C2=Nc3c(C(C)(C)C)nn(CCCO)c3C(=O)NC2)cc1-c1ccc(F)cc1F
2 h | COc1ccc(C2=Nc3c(C(C)(C)C)nn(CCCO)c3C(=O)NC2)cc1-c1ccc(C(=O)O)cc1
2 h | COc1ccc(-c2cc(C3=Nc4c(C(C)(C)C)nn(CCCO)c4C(=O)NC3)ccc2OC)c(OC)c1
0.65 h | COc1ccc(C2=Nc3c(C(C)(C)C)nn(CCO)c3C(=O)NC2)cc1-c1cnc(N2CCOCC2)nc1
1.23 h | COc1ccc(C2=Nc3c(C(C)(C)C)nn(CCO)c3C(=O)NC2)cc1-c1cnc(N(C)C)cc1C
0.6 h | COc1ccc(C2=Nc3c(C(C)(C)C)nn(CCO)c3C(=O)NC2)cc1-c1cnc(N(C)C)nc1
0.983 h | COc1ccc(C2=Nc3c(C(C)(C)C)nn(CCO)c3C(=O)NC2)cc1-c1cnn(C)c1
2 h | COc1ccc(C2=Nc3c(C(C)(C)C)nn(CCCO)c3C(=O)NC2)cc1-c1cnn(C)c1
0.567 h | COc1ncc(-c2cc(C3=Nc4c(C(C)(C)C)nn(CCO)c4C(=O)NC3)ccc2OC)cn1

Test system: not listed separately
Assay: Half life in rat liver microsomes
Assay type: ADME, Microsome
Details: not given

half-life | SMILES
> 1 h | COc1ncc(-c2cc(C3=Nc4c(C(C)(C)C)nn(CCO)c4C(=O)NC3)ccc2OC)cn1

Biological target: cGMP-dependent 3',5'-cyclic phosphodiesterase (Homo sapiens, UniProt O00408)
Assay: Inhibition of PDE2 catalytic domain (unknown origin)
Details: not given

Chain of cGMP-dependent 3',5'-cyclic phosphodiesterase (O00408 whole entry, the tested form may be a part): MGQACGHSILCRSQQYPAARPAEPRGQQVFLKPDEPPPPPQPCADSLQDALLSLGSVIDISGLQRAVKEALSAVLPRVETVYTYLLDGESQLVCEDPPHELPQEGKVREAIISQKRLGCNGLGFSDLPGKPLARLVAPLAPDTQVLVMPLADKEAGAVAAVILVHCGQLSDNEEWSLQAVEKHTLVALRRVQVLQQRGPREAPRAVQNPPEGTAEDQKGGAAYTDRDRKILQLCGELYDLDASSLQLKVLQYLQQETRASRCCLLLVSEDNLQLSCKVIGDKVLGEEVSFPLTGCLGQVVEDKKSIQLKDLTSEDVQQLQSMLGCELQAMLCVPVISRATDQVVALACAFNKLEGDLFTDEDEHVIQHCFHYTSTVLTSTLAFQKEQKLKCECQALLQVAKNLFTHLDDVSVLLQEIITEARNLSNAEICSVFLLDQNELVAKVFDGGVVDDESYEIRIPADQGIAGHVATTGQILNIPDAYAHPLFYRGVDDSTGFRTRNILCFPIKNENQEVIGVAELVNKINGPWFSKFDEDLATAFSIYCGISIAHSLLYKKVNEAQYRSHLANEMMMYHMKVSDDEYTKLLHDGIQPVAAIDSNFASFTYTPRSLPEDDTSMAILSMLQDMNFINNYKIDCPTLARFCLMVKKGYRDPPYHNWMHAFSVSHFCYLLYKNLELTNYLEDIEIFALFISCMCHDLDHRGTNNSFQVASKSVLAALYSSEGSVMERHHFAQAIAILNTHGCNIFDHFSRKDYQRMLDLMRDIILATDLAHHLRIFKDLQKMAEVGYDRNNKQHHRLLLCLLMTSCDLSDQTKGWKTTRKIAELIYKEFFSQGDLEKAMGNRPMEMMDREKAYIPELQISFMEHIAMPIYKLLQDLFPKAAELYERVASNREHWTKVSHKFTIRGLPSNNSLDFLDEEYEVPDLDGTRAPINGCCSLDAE

IC50 | SMILES
1.2 nM | COc1ccc(C2=Nc3c(C(C)(C)C)nn(CCO)c3C(=O)NC2)cc1-c1cnc(N2CCCC2)nc1
483 nM | COc1ccc(C2=Nc3c(C(C)(C)C)nn(CCCO)c3C(=O)NC2)cc1-c1ccc(F)cc1F
40 nM | COc1ccc(C2=Nc3c(C(C)(C)C)nn(CCCO)c3C(=O)NC2)cc1-c1ccc(C(=O)O)cc1
14 nM | COc1ccc(-c2cc(C3=Nc4c(C(C)(C)C)nn(CCCO)c4C(=O)NC3)ccc2OC)c(OC)c1
1.4 nM | COc1ccc(C2=Nc3c(C(C)(C)C)nn(CCO)c3C(=O)NC2)cc1-c1cnc(N2CCOCC2)nc1
1.3 nM | COc1ccc(C2=Nc3c(C(C)(C)C)nn(CCO)c3C(=O)NC2)cc1-c1cnc(N(C)C)cc1C
2.5 nM | COc1ccc(C2=Nc3c(C(C)(C)C)nn(CCO)c3C(=O)NC2)cc1-c1cnc(N(C)C)nc1
6.8 nM | COc1ccc(C2=Nc3c(C(C)(C)C)nn(CCO)c3C(=O)NC2)cc1-c1cnn(C)c1
36 nM | COc1ccc(C2=Nc3c(C(C)(C)C)nn(CCCO)c3C(=O)NC2)cc1-c1cnn(C)c1

Biological target: 3',5'-cyclic-AMP phosphodiesterase 4B (Homo sapiens, UniProt Q07343)
Assay: Inhibition of PDE4B catalytic domain (unknown origin)
Details: not given
Procedure, shortened: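 Each IC50 is the mean of at least two independent determinations. Each curve had 10 half-log dilutions, centred near the 50% inhibition level, with each point run in duplicate.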

Chain of 3',5'-cyclic-AMP phosphodiesterase 4B (Q07343 whole entry, the tested form may be a part): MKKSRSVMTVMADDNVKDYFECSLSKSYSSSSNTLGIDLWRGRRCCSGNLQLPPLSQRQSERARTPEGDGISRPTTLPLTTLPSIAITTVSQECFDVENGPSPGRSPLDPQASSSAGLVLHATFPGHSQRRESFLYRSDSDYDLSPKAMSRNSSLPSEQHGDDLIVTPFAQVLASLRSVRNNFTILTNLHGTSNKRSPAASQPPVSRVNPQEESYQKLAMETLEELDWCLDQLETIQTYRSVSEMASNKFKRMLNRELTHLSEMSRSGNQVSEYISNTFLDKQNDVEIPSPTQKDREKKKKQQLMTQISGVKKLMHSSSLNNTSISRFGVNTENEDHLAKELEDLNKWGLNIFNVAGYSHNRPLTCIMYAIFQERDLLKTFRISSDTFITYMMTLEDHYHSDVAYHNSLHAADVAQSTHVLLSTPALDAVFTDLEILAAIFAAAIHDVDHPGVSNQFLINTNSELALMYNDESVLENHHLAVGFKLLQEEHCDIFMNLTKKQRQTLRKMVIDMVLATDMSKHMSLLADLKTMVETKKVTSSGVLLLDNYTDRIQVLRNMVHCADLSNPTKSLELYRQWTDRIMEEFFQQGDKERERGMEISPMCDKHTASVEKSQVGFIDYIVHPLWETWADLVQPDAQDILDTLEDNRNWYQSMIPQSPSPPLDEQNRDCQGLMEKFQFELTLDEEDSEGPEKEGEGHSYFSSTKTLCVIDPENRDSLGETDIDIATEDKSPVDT

IC50 | SMILES
410 nM | COc1ccc(C2=Nc3c(C(C)(C)C)nn(CCO)c3C(=O)NC2)cc1-c1cnc(N2CCCC2)nc1
100000 nM | COc1ccc(C2=Nc3c(C(C)(C)C)nn(CCCO)c3C(=O)NC2)cc1-c1ccc(F)cc1F
27000 nM | COc1ccc(C2=Nc3c(C(C)(C)C)nn(CCCO)c3C(=O)NC2)cc1-c1ccc(C(=O)O)cc1
100000 nM | COc1ccc(-c2cc(C3=Nc4c(C(C)(C)C)nn(CCCO)c4C(=O)NC3)ccc2OC)c(OC)c1
265 nM | COc1ccc(C2=Nc3c(C(C)(C)C)nn(CCO)c3C(=O)NC2)cc1-c1cnc(N2CCOCC2)nc1
534 nM | COc1ccc(C2=Nc3c(C(C)(C)C)nn(CCO)c3C(=O)NC2)cc1-c1cnc(N(C)C)cc1C
695 nM | COc1ccc(C2=Nc3c(C(C)(C)C)nn(CCO)c3C(=O)NC2)cc1-c1cnc(N(C)C)nc1
110 nM | COc1ccc(C2=Nc3c(C(C)(C)C)nn(CCO)c3C(=O)NC2)cc1-c1cnn(C)c1
6740 nM | COc1ccc(C2=Nc3c(C(C)(C)C)nn(CCCO)c3C(=O)NC2)cc1-c1cnn(C)c1
562 nM | COc1ncc(-c2cc(C3=Nc4c(C(C)(C)C)nn(CCO)c4C(=O)NC3)ccc2OC)cn1

Test system: Rattus norvegicus
Assay: Analgesic activity in medial meniscal transection rat osteoarthritis pain model assessed as inhibition of change in hind paw weight distribution at 10 mg/kg, sc administered on day 28 post medial meniscal transection surgery measured after 1 hr relative to vehicle-treated control
Assay type: functional
Details: route subcutaneous
Procedure, shortened: as §1

SMILES | inhibition in vivo at 10 mg/kg
COc1ncc(-c2cc(C3=Nc4c(C(C)(C)C)nn(CCO)c4C(=O)NC3)ccc2OC)cn1 | 79%

Test system: Rattus norvegicus
Assay: Analgesic activity in medial meniscal transection rat osteoarthritis pain model assessed as inhibition of change in hind paw weight distribution at 10 mg/kg, po administered on day 28 post medial meniscal transection surgery measured after 1 hr relative to vehicle-treated control
Assay type: functional
Details: not given

SMILES | inhibition in vivo at 10 mg/kg
COc1ncc(-c2cc(C3=Nc4c(C(C)(C)C)nn(CCO)c4C(=O)NC3)ccc2OC)cn1 | 44%
